High-throughput results (PubChem BioAssay)
MrgX1 PAM – positive allosteric modulators of MrgX1, primary screen, HEK293 cells, Fluo-4 calcium flux. Mas-related G-protein coupled receptor member X1 (Homo sapiens), Q96LB2. FDSS; active compounds read high. B-score at 10 µM. hit rate 0.63% among 310,000. AID 588675, 2011;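 active means plate-corrected calcium response at least 3 library SD above typical, normal starting fluorescence, not activating the receptor alone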;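 further: compound read alongside a low EC10 to EC30 dose of BAM8-22 agonist; peak minus trough fluorescence over baseline measured at the second addition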
Target sequence (Q96LB2 whole entry, looked up): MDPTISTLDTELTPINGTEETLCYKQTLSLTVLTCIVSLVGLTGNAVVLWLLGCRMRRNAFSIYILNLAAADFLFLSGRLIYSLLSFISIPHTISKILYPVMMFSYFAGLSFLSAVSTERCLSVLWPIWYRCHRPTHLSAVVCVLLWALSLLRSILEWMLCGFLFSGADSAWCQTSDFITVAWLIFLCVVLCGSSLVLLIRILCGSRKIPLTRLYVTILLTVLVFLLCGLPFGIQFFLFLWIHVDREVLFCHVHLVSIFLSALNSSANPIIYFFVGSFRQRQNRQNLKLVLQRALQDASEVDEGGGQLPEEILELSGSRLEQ
MrgX1 antagonist – antagonists of human MrgX1 receptor, primary screen, HEK293 cells, Fluo-4 calcium flux. BAM8-22 antagonism; active compounds read low. B-score at 10 µM. hit rate 1.3% among 310,000. AID 588676, 2011;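 active means calcium-response B-score plate-corrected more than 3 library SD below zero, starting fluorescence within 5 deviations, no agonist response on first addition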;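 further: peak minus trough fluorescence over baseline after final BAM8-22 challenge near maximal dose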
RGS4 act – RGS4 potentiators or activators, primary screen, cell-based, HEK293 M3R inducible RGS4, calcium flux; AID 463111, 2010; B-score at 10 µM; hit rate 0.92% among 310,000; carbachol calcium flux Fluo4; active compounds read low;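 active means B-score of the integrated calcium signal more than 4 SD below the library mean, with starting fluorescence not abnormally high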;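 further: negative B-score means reduced calcium response which marks RGS4 activation or potentiation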
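Reagent: ECmax carbachol challenge; Test system: M3R-expressing HEK293 line, RGS4 induced by doxycycline; Schedule: overnight RGS4 induction, 30 min dye load 37 °C, 20 min compound RT; Detection: calcium dye Fluo4 fluorescence; Read-out: Agonist-evoked peak-minus-minimum fluorescence over baseline, integrated ratio, B score.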
MrgX1 agonist – agonists of human MrgX1 receptor, primary screen, HEK293 cells, Fluo-4 calcium flux; Fluo-4 calcium fluorescence, agonist mode; active compounds read high; Mas-related G-protein coupled receptor member X1 (Homo sapiens), Q96LB2; hit rate 0.44% among 310,000; B-score at 10 µM;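 active means calcium response B-score plate-corrected fluorescence ratio at least 3 library SD, with starting fluorescence B-score inside 5 SD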
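Test system: HEK293 cells stably expressing human MrgX1 receptor; amount: 15,000 cells per well; doses: compound delivered in addition one of three; times: overnight plating before 1 h dye loading; detection: Fluo-4 NW calcium-flux fluorescence, kinetic read; read-out basis: B-scored fluorescence response ratio; controls: positive and negative controls per plate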
RGS4 inh – RGS4 inhibitors, primary screen, cell-based, HEK293 M3R inducible RGS4, calcium flux. B-score at 10 µM. hit rate 0.45% among 310,000. AID 463165, 2010. Fluo-4 calcium flux; active compounds read high; triggered by carbachol at its EC20;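 active means B-score, a plate-corrected calcium signal, over three deviations above library mean, with baseline fluorescence within five deviations of library mean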;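 further: RGS4 expression induced by doxycycline in cells with stable M3 receptor; B-score is computed from the integrated fluorescence ratio over baseline after carbachol; higher B-score means a larger calcium signal and so more RGS4 inhibition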
Target sequence (P49798 whole entry, looked up): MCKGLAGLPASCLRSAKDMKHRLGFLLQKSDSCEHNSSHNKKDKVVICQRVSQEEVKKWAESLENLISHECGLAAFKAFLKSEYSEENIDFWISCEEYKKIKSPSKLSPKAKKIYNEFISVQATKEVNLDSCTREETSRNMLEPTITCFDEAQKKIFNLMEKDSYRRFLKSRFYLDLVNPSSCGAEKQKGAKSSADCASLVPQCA
MrgX1 PAM conf – MrgX1 positive allosteric modulators, duplicate retest, confirmation, HEK293 cells, Fluo-4 calcium flux; activation (ratio percentage), % at 10 µM; hit rate 13% among 1,200; Fluo-4 calcium fluorescence, FDSS; shares compounds with MrgX1 PAM;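 active means ratio at least 3 SD above the weak peptide control, stable starting fluorescence, no direct agonism earlier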;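 further: compound followed by low BAM8-22 agonist challenge near EC20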
MrgX1 antag conf – MrgX1 receptor antagonists, duplicate retest, confirmation, HEK293 cells, Fluo-4 calcium flux. shares compounds with MrgX1 antagonist. BAM8-22 calcium flux; active compounds read low. remaining BAM8-22 calcium response % of control (active compounds read low), % at 10 µM. hit rate 19% among 2,300;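 active means remaining agonist calcium response no higher than 100% minus 3 SD of agonist-only control wells, with starting fluorescence near control levels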;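 further: agonist BAM8-22 given at a near maximal EC90 to ECmax level; peak minus minimum fluorescence divided by baseline after agonist addition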
HEK293 Ca flux – nonspecific calcium signal in parental HEK293, confirmation, counter-screen for MrgX1 antagonist project, parental HEK293 cells, Fluo-4 calcium flux; shares compounds with MrgX1 antagonist; Fluo-4 calcium fluorescence, FDSS; fluorescence ratio F(max-min)/F0 at 10 µM; hit rate 2% among 4,000; AID 624111, 2012;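 active means duplicate-averaged calcium fluorescence ratio at least three times the standard deviation of buffer wells, a nonspecific response in parental cells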
HEK293 Ca counter – calcium response in parental HEK293 cells, primary screen, counter-screen for MrgX1 allosteric activator project, cell-based, Fluo-4 calcium flux, duplicate; AID 624114, 2012; hit rate 0.4% among 4,000; Fluo-4 fluorescence ratio; active compounds read high; shares compounds with MrgX1 antagonist; fluorescence ratio F(max-min)/F0 at 10 µM;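 active means calcium fluorescence ratio, averaged over duplicates, at least 3 SD of the buffer-well ratio, meaning a nonspecific response in receptor-free cells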;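 further: untransfected parental HEK293 lacking MrgX1 used as counterscreen for MrgX1 allosteric activators; fluorescence change taken during the second addition on a kinetic imager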
HEK293 Ca cntr2 – calcium response in parental HEK293 cells, primary screen, counter-screen for MrgX1 agonist project, cell-based, Fluo-4 calcium flux, duplicate, agonist mode; Fluo-4 calcium fluorescence (FDSS); active compounds read high; fluorescence ratio F(max-min)/F0 at 10 µM; AID 624115, 2012; shares compounds with MrgX1 antagonist; hit rate 8.7% among 4,000;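 active means calcium fluorescence ratio at least three times the spread of buffer wells, meaning a non-specific response in parental cells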
An asterisk follows results filed as active; i = inactive; · = no result given. A selection: hits, their analogues and other compounds. The true share with any hit is near 3.5%.

SMILES | MrgX1 PAM | MrgX1 antagonist | RGS4 act | MrgX1 agonist | RGS4 inh | MrgX1 PAM conf | HEK293 Ca flux | HEK293 Ca counter | HEK293 Ca cntr2 | others
COc1cc(CN2CCN(CC3CC3)CC2CCO)cc(OC)c1 (stereo not given) | i | i | i | i | i | · | · | · | ·
O=C(NCCCNC(=O)c1cc(Cl)ccc1Cl)c1cnccn1 | i | i | i | i | i | · | · | · | ·
NC(=O)C1CCN(C(=O)COCc2cc(-c3ccc4c(c3)OCO4)on2)CC1 | 17* | i | i | i | i | i | i | i | i
COc1cc(C=C2C(=O)c3ccccc3C2=O)ccc1O | i | i | i | i | i | · | · | · | ·
CC(C)C[C@@H]1NC(=O)N(CCCn2ccnc2)C1=O | i | i | i | i | i | · | · | · | ·
COc1ccc(OC)c(N(CC(=O)N2CCN(c3cc(Cl)ccc3C)CC2)S(C)(=O)=O)c1 | 28.7* | i | i | i | i | 93.1%* | i | i | 54.4*
Cc1ccc(N2CC(C(=O)Nc3ccc(C)c(S(=O)(=O)N(C)C)c3)CC2=O)cc1 (stereo not given) | 10.1* | i | i | i | i | i | i | i | i
COc1ccc(N(CC(=O)Nc2cccnc2)S(=O)(=O)c2ccccc2)cc1Cl | 16.4* | i | i | i | i | i | i | i | i
Cc1ccccc1-n1c(SCC(=O)N(C)C2CCS(=O)(=O)C2)nc2ccccc2c1=O (stereo not given) | 14.1* | i | i | i | i | i | i | i | i
CCN(CC)C(=O)N1c2ccccc2Sc2ccccc21 | i | i | i | i | i | · | · | · | ·
Cc1cc(Cl)ccc1OC(C)C(=O)Nc1ccc(S(=O)(=O)Nc2cnc3ccccc3n2)cc1 (stereo not given) | 7.59* | -6.74* | i | i | i | i | i | i | i | MrgX1 antag conf=81.0%*
Cn1c(SCc2ccccc2)nnc1-c1ccc2nonc2c1 | i | i | i | i | i | · | · | · | ·
COc1ccc2[nH]cc(C(=O)CCl)c2c1 | 21.5* | i | i | i | i | i | i | i | i
O=C(Cn1cc2c(n1)CCCCC2)Nc1ccccc1Br | 9.31* | i | i | i | i | 23.5%* | i | i | i
NC(=O)c1oc2ccccc2c1NC(=O)CN1CCCCC1 | 9.07* | i | i | i | i | 9.3%* | i | i | i
CCOCCc1nnc(NC(=O)CS(=O)(=O)Cc2ccccc2)s1 | i | i | i | i | i | · | · | · | ·
COc1ccc(/C=C2/C(=N)N3C(=NC2=O)Sc2cc(S(C)(=O)=O)ccc23)cc1OC | 37.1* | i | i | i | i | 17.4%* | i | i | i
